In ChEMBL document CHEMBL4152246, “Natural oxyprenylated coumarins are modulators of melanogenesis” (Eur J Med Chem, 2018):
Activity calls are given as the source filed them. The calls are words filed in the database; no cut-off is given here.

What was measured:
Melan-a [1] = experiment: Cytotoxicity against mouse Melan-a cells assessed as effect on cell viability at <2 uM after 24 to 72 hrs by trypan blue exclusion assay; format: cell-based
Melan-a [2] = experiment: Induction of melanogenesis in mouse Melan-a cells assessed as effect on tanning property at 40 uM after 48 hrs; format: functional, cell-based
Melan-a [3] = experiment: Inhibition of melanogenesis in mouse Melan-a cells assessed as effect on whitening property at 40 uM after 48 hrs; format: functional, cell-based
Outline: (§1)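 Melan-a murine melanocytes in RPMI 1640 with 10% FBS, penicillin/streptomycin and 200 nM PMA at 37 °C and 5% CO2. Seeded at 60,000 cells/well in 6-well plates and treated 48 h with 1–40 µM from 1000X DMSO stock (final 0.1% DMSO) or DMSO alone. For line 1, cells were pretreated 1 h with 1 µM ICI 182780. Melanin is read as A405, % of control.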

Melan-a [4] = experiment: Cytotoxicity against mouse Melan-a cells assessed as effect on cell viability at 40 uM after 24 to 72 hrs by trypan blue exclusion assay; format: cell-based
Outline: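 Melan-a cells seeded at 60,000/well in 6-well plates and treated at 40 µM (0.1% DMSO) for the indicated times. Cells were trypsinized, pelleted at 4 °C, stained with 0.25% trypan blue in PBS and counted in a Malassez chamber. Viability % = [1 − (blue/total cells)] × 100. Mean ± SEM of three independent experiments in duplicate.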

Melan-a [5] = experiment: Induction of melanogenesis in mouse Melan-a cells assessed as increase in melanin content at 10 to 40 uM after 48 hrs; format: functional, cell-based; outline: as §1
Melan-a [6] = experiment: Induction of melanogenesis in mouse Melan-a cells assessed as increase in melanin content at 40 uM; format: functional, cell-based
Melan-a [7] = experiment: Induction of melanogenesis in mouse Melan-a cells assessed as increase in melanin content at 40 uM after 72 hrs relative to control; format: functional
Outline: (§2)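 Melan-a cells in PMA-containing RPMI/10% FBS, treated 3 days at 40 µM (0.1% DMSO final) against DMSO-treated controls. Pellets were washed in PBS and extracted with water/EtOH–ether (1/1). Melanin was solubilized in 1 M NaOH/DMSO 90/10 at 80 °C for 1 h, read as A405 and expressed as % of control. Mean ± SEM, t test.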

Melan-a [8] = experiment: Induction of melanogenesis in mouse Melan-a cells assessed as effect on pigmentation at 40 uM after 72 hrs by photography; format: functional, cell-based
Outline: (§3)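 Melan-a cells treated with 40 µM or solvent vehicle for 3 days, then photographed to record pigmentation.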

Melan-a [9] = experiment: Increase in tyrosinase mRNA expression in mouse Melan-a cells at 40 uM after 24 hrs by SYBR green dye based qRT-PCR analysis; format: functional, cell-based
Outline: (§4)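 Real-time PCR on Melan-a cells given 40 µM for 24 h. Total RNA was isolated with TRIzol, and Ct values of tyrosinase, TRP-1, TRP-2 and MITF were normalized to cyclophilin A1. Mean of three independent experiments in duplicate.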

Melan-a [10] = experiment: Increase in TRP1 mRNA expression in mouse Melan-a cells at 40 uM after 24 hrs by SYBR green dye based qRT-PCR analysis; format: functional, cell-based; outline: as §4
Melan-a [11] = experiment: Increase in TRP2 mRNA expression in mouse Melan-a cells at 40 uM after 24 hrs by SYBR green dye based qRT-PCR analysis; format: functional, cell-based; outline: as §4
Melan-a [12] = experiment: Increase in MITF mRNA expression in mouse Melan-a cells at 40 uM after 24 hrs by SYBR green dye based qRT-PCR analysis; format: functional, cell-based; outline: as §4
[13] = Photostability of the compound assessed as compound degradation under sunlight exposed for 6 days in EtOH solution measured by TLC method; format: physicochemical; conditions: 144 h
[14] = Photostability of the compound assessed as compound degradation under sunlight exposed for 6 days in EtOH solution measured in presence of UV-A filter Uvinul A by TLC method; format: physicochemical; conditions: 144 h
[15] = biological target: Estrogen receptor beta (Mus musculus) (UniProt O08537); experiment: Binding affinity to ERbeta in mouse Melan-a cells; format: cell-based
Estrogen receptor beta (Mus musculus), sequence (O08537 whole entry): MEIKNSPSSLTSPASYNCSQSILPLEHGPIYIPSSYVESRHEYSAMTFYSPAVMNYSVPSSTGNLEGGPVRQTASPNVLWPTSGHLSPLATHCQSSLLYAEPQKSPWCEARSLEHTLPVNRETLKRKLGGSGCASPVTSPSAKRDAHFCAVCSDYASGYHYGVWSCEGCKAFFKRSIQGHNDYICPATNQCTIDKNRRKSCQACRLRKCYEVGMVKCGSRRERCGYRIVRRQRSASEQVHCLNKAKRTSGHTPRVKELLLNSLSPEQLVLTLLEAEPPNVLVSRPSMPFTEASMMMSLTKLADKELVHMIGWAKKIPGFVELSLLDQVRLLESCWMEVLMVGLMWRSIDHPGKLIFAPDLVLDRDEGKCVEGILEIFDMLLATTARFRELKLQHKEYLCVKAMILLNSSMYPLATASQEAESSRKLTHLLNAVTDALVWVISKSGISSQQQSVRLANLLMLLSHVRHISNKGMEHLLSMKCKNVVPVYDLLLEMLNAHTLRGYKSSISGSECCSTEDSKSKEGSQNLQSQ

[16] = biological target: Estrogen receptor beta (Mus musculus) (UniProt O08537); experiment: Agonist activity at ERbeta in mouse Melan-a cells assessed as increase in melanin content at 40 uM measured after 48 hrs in presence of ER antagonist ICI 182780; format: cell-based; outline: as §1
Melan-a [17] = experiment: Increase in TRP1 expression in mouse Melan-a cells at 40 uM after 48 hrs by Western blot analysis
Melan-a [18] = experiment: Increase in TRP2 expression in mouse Melan-a cells at 40 uM after 48 hrs by Western blot analysis
Melan-a [19] = experiment: Increase in MITF expression in mouse Melan-a cells at 40 uM after 48 hrs by Western blot analysis
Melan-a [20] = experiment: Increase in Rab27a expression in mouse Melan-a cells at 40 uM after 48 hrs by Western blot analysis
Melan-a [21] = experiment: Increase in tyrosinase expression in mouse Melan-a cells at 40 uM after 48 hrs by Western blot analysis
Melan-a [22] = experiment: Induction of melanogenesis in mouse Melan-a cells assessed as pro-pigmentation at 40 uM after 48 hrs relative to control; format: functional; outline: as §1
Melan-a [23] = experiment: Inhibition of melanogenesis in mouse Melan-a cells assessed as effect on whitening property measured after 48 hrs; format: functional, cell-based; outline: as §1
Melan-a [24] = experiment: Inhibition of melanogenesis in mouse Melan-a cells assessed as reduction in melanin content at 40 uM; format: functional, cell-based
Melan-a [25] = experiment: Inhibition of melanogenesis in mouse Melan-a cells assessed as reduction in melanin content at 40 uM after 72 hrs relative to control; format: functional; outline: as §2
Melan-a [26] = experiment: Inhibition of melanogenesis in mouse Melan-a cells assessed as effect on pigmentation at 40 uM after 72 hrs by photography; format: functional, cell-based; outline: as §3
Melan-a [27] = experiment: Decrease in tyrosinase mRNA expression in mouse Melan-a cells at 40 uM after 24 hrs by SYBR green dye based qRT-PCR analysis relative to control; format: functional; outline: as §4
Melan-a [28] = experiment: Decrease in TRP1 mRNA expression in mouse Melan-a cells at 40 uM after 24 hrs by SYBR green dye based qRT-PCR analysis relative to control; format: functional; outline: as §4
Melan-a [29] = experiment: Decrease in TRP2 mRNA expression in mouse Melan-a cells at 40 uM after 24 hrs by SYBR green dye based qRT-PCR analysis relative to control; format: functional; outline: as §4
Melan-a [30] = experiment: Decrease in MITF mRNA expression in mouse Melan-a cells at 40 uM after 24 hrs by SYBR green dye based qRT-PCR analysis relative to control; format: functional; outline: as §4
Melan-a [31] = experiment: Effect on TRP2 expression in mouse Melan-a cells at 40 uM after 48 hrs by western blot analysis (reference value: 1)
Melan-a [32] = experiment: Effect on TRP1 expression in mouse Melan-a cells at 40 uM after 48 hrs by western blot analysis (reference value: 1)
Melan-a [33] = experiment: Effect on MITF expression in mouse Melan-a cells at 40 uM after 48 hrs by western blot analysis (reference value: 1)
Melan-a [34] = experiment: Effect on Rab27a expression in mouse Melan-a cells at 40 uM after 48 hrs by western blot analysis (reference value: 1)
Melan-a [35] = experiment: Effect on tyrosinase expression in mouse Melan-a cells at 40 uM after 48 hrs by western blot analysis (reference value: 1)
Melan-a [36] = experiment: Antimelanogenic activity in mouse Melan-a cells assessed as inhibition of alpha-MSH-stimulated melanin synthesis at 40 uM measured after 48 hrs
Melan-a [37] = experiment: Antimelanogenic activity in mouse Melan-a cells assessed as inhibition of UV irradiation-stimulated melanin synthesis at 40 uM measured after 48 hrs

In the case of `CC(C)=CCC/C(C)=C/COc1c2occc2cc2ccc(=O)oc12`, the Activity (Melan-a [1]) is reported as “Toxic”.

With `COc1c(OC/C=C(\C)CCC=C(C)C)ccc2ccc(=O)oc12` the Activity (Melan-a [2]) was “inactive” and the inhibition (Melan-a [3]) was “inactive”.

In the case of `COc1c(OCC=C(C)C)ccc2ccc(=O)oc12`, the Activity (Melan-a [2]) is reported as “inactive” and the inhibition (Melan-a [3]) is reported as “inactive”.

For `COc1cc(OC/C=C(\C)CCC=C(C)C)c2ccc(=O)oc2c1`, the Activity (Melan-a [2]) was “inactive” and the inhibition (Melan-a [3]) was “inactive”.

In the case of `COc1cc2ccc(=O)oc2cc1OC/C=C(\C)CCC=C(C)C`, the Activity (Melan-a [2]) is reported as “inactive” and the inhibition (Melan-a [3]) is reported as “inactive”.

In the case of `CC(C)=CCOc1ccc2ccc(=O)oc2c1` [7-PRENYLOXYCOUMARIN], the Activity (Melan-a [4]) is reported as “Non-Toxic”, the Activity (Melan-a [5]) is reported as “Active” and the Activity (Melan-a [6]) is reported as “Dose-dependent effect”. The “fold change (FC)” value (Melan-a [7]) was 6, the Activity (Melan-a [8]) was “Active” and the Activity (Melan-a [9]) was “Active”. The Activity (Melan-a [10]) was “Active”, the Activity (Melan-a [11]) was “Active” and the Activity (Melan-a [12]) was “Active”. For the same compound, the Stability [13] was “Unstable”, the Stability [14] was “Stable” and the Activity [15] was “Active”. The Activity [16] was “Active”, the Activity (Melan-a [17]) was “Active” and the Activity (Melan-a [18]) was “Active”. For the same compound, the Activity (Melan-a [19]) was “Active”, the Activity (Melan-a [20]) was “Active” and the Activity (Melan-a [21]) was “Active”.

In the case of `CC(C)=CCC/C(C)=C/COc1ccc2ccc(=O)oc2c1` [AURAPTENE], the Activity (Melan-a [4]) is reported as “Non-Toxic”, the “fold change (FC)” value (Melan-a [22]) is reported as 1.3 and the Activity (Melan-a [6]) is reported as “Dose-dependent effect”. The “fold change (FC)” value (Melan-a [7]) was 2, the Activity (Melan-a [8]) was “Active” and the Stability [13] was “Unstable”. For the same compound, the Stability [14] was “Stable” and the Activity [15] was “Active”.

In the case of `CC(C)=CCC/C(C)=C/COc1c2ccoc2cc2oc(=O)ccc12` [BERGAMOTTIN], the Activity (Melan-a [1]) is reported as “Toxic”.

With `CC(C)=CCOc1c2ccoc2cc2oc(=O)ccc12` [ISOIMPERATORIN] the Activity (Melan-a [1]) was “Toxic”.

With `CC(C)=CCOc1c2occc2cc2ccc(=O)oc12` [PENTOSALEN] the Activity (Melan-a [1]) was “Toxic”, the Activity (Melan-a [2]) was “inactive” and the inhibition (Melan-a [3]) was “inactive”.

For `O=c1ccc2ccc(O)cc2o1` [UMBELLIFERONE], the Activity (Melan-a [4]) was “Non-Toxic”, the Activity (Melan-a [2]) was “inactive” and the inhibition (Melan-a [3]) was “inactive”.

In the case of `CC(C)=CCC/C(C)=C/CC/C(C)=C/COc1ccc2ccc(=O)oc2c1` [UMBELLIPRENIN], the Activity (Melan-a [4]) is reported as “Non-Toxic”, the inhibition (Melan-a [23]) is reported as “Dose-dependent effect” and the inhibition (Melan-a [24]) is reported as “Dose-dependent effect”. The inhibition at 40 µM (Melan-a [25]) was greater than 70%, the inhibition (Melan-a [26]) was “Active” and the “fold change (FC)” value (Melan-a [27]) was greater than 2. For the same compound, the “fold change (FC)” value (Melan-a [28]) was greater than 2, the “fold change (FC)” value (Melan-a [29]) was greater than 2 and the “fold change (FC)” value (Melan-a [30]) was greater than 2. The Activity [15] was “Active”, the “fold change (FC)” value (Melan-a [31]) was 0.3 and the “fold change (FC)” value (Melan-a [32]) was 0.1. For the same compound, the “fold change (FC)” value (Melan-a [33]) was 0.5, the “fold change (FC)” value (Melan-a [34]) was 0.3 and the “fold change (FC)” value (Melan-a [35]) was 1.6. For the same compound, the inhibition (Melan-a [36]) was “Active” and the inhibition (Melan-a [37]) was “Active”.
